Results taken from ChEMBL document CHEMBL3351414, “Novel 9'-substituted-noscapines: synthesis with Suzuki cross-coupling, structure elucidation and biological evaluation” (Eur J Med Chem, 2014).
Active and inactive are the calls of the source. The calls are words filed in the database; no cut-off is given here.

Assays:
PBL [1] = test: Cytotoxicity against PHA-stimulated human PBLs assessed as reduction in cell growth; type: cell-based
How it was run: (§1)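 Peripheral blood lymphocytes from healthy donors, tested either resting (no PHA) or PHA-stimulated. Value is the concentration reducing cell growth by 50%, mean ± SEM of three separate experiments.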

Jurkat [2] = test: Antiproliferative activity against human Jurkat cells assessed as reduction in cell viability after 72 hrs by MTT assay; type: functional, cell-based
How it was run: (§2)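 Cells kept in RPMI-1640 (Jurkat, SEM, RS4;11) or DMEM (A549, HeLa, IGROV-1, HT-29) with 10% FBS plus penicillin/streptomycin. 8×10^3 cells per well were left 18 h at 37 °C in 5% CO2. Medium was then replaced with fresh medium holding graded compound concentrations from 10 mM DMSO stocks. Cells were incubated 72 h and viability read by MTT. IC50 is the mean ± SEM from dose–response curves of at least three independent experiments.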

[3] = Antiproliferative activity against human SEM cells assessed as reduction in cell viability after 72 hrs by MTT assay; type: functional, cell-based; how it was run: as §2
[4] = Antiproliferative activity against human RS4:11 cells assessed as reduction in cell viability after 72 hrs by MTT assay; type: functional, cell-based; conditions: RS4-11, 72 h; how it was run: as §2
CCRF-CEM = test: Antiproliferative activity against human CEM cells assessed as reduction in cell viability after 72 hrs by MTT assay; type: functional, cell-based
LoVo = test: Antiproliferative activity against human LoVo cells assessed as reduction in cell viability after 72 hrs by MTT assay; type: functional, cell-based
HT-29 = test: Antiproliferative activity against human HT-29 cells assessed as reduction in cell viability after 72 hrs by MTT assay; type: functional, cell-based; conditions: HT-29, 72 h; how it was run: as §2
A549 = test: Antiproliferative activity against human A549 cells assessed as reduction in cell viability after 72 hrs by MTT assay; type: functional, cell-based; conditions: A549, 72 h; how it was run: as §2
IGROV-1 = test: Antiproliferative activity against human IGROV1 cells assessed as reduction in cell viability after 72 hrs by MTT assay; type: functional, cell-based; conditions: IGROV-1, 72 h; how it was run: as §2
PBL [5] = test: Cytotoxicity against resting human PBLs assessed as reduction in cell growth; type: cell-based; how it was run: as §1
Tubulin [6] = molecular target: T1, Tubulin (Bos taurus, UniProt Q6B856+Q862L2+Q862F3); test: Inhibition of bovine brain tubulin assessed as extent of assembly preincubated for 15 mins by turbidimetry
How it was run: (§3)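 Bovine brain tubulin at 10 µM (1.0 mg/mL) in 0.8 M monosodium glutamate pH 6.6 with 4% DMSO and varying compound was preincubated 15 min at 30 °C, then chilled. GTP was added to 0.4 mM final and the temperature jumped from 0 to 30 °C. Turbidity was followed at 350 nm, scoring either maximum rate or extent of assembly at 20 min.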

Tubulin [7] = molecular target: T1, Tubulin; test: Inhibition of bovine brain tubulin assessed as rate of assembly preincubated for 15 mins by turbidimetry; how it was run: as §3
HeLa [8] = test: Disruption of microtubule network in human HeLa cells assessed as induction of spherical morphology at 25 uM after 24 hrs by immunofluorescence microscopy; type: cell-based
How it was run: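 HeLa cells exposed 24 h at 25 µM, fixed in cold 4% formaldehyde for 15 min, and stained with anti-β-tubulin plus Alexa-conjugated secondary antibody, with DAPI counterstain. Cells were imaged by confocal microscopy.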

HeLa [9] = test: Effect on PCM1 protein in human HeLa cells assessed as accumulation of pericentriolar material at 25 uM after 24 hrs by immunofluorescence microscopy; type: functional, cell-based
How it was run: (§4)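 After 24 h at 25 µM, HeLa cells were stained with anti-PCM1 and Alexa-conjugated secondary antibody, with phalloidin-tetramethylrhodamine B for actin and DAPI for nuclei. Cells were imaged by confocal microscopy at 60×.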

HeLa [10] = test: Effect on cell morphology in human HeLa cells at 25 uM after 24 hrs using phalloidin staining by confocal microscopy; type: functional, cell-based; how it was run: as §4
HeLa [11] = test: Effect on cell morphology in human HeLa cells assessed as disorganization of actin filament at 25 uM after 24 hrs by confocal microscopy relative to control; type: functional, cell-based; how it was run: as §4
HeLa [12] = test: Cell cycle arrest in human HeLa cells assessed as accumulation at G2/M phase after 24 hrs by flow cytometry; type: functional, cell-based
How it was run: (§5)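 5×10^5 HeLa or Jurkat cells exposed to graded compound concentrations for 24 h. Cells were fixed in ice-cold 70% ethanol, lysed with RNase A/0.1% Triton X-100 buffer and stained with propidium iodide. DNA content was read by flow cytometry. Phase percentages are mean ± SEM of three independent experiments.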

Jurkat [13] = test: Cell cycle arrest in human Jurkat cells assessed as accumulation at G2/M phase after 24 hrs by flow cytometry; type: functional, cell-based; how it was run: as §5
HeLa [14] = test: Cell cycle arrest in human HeLa cells assessed as accumulation at G2/M phase at 10 to 25 uM after 24 hrs by flow cytometry; type: functional, cell-based; how it was run: as §5
HeLa [15] = test: Cell cycle arrest in human HeLa cells assessed as accumulation at G2/M phase at 25 uM after 24 hrs by flow cytometry; type: functional; how it was run: as §5
Jurkat [16] = test: Cell cycle arrest in human Jurkat cells assessed as accumulation at G2/M phase at 10 to 25 uM after 24 hrs by flow cytometry; type: functional, cell-based; how it was run: as §5
CA46 [17] = test: Antiproliferative activity against human CA46 cells assessed as reduction in cell viability after 72 hrs by MTT assay; type: functional, cell-based; conditions: CA46, 72 h
CA46 [18] = test: Cell cycle arrest in human CA46 cells assessed as accumulation at G2/M phase at 5 times IC50 by flow cytometry; type: functional
CA46 [19] = test: Cell cycle arrest in human CA46 cells assessed as reduction in mitotic index by Giemsa staining method relative to control; type: functional; parameters: scale not given: the % may be the effect or the level left
How it was run: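 CA46 Burkitt lymphoma cells grown in RPMI 1640 with 17% FBS and 2 mM L-glutamine at 37 °C, 5% CO2, treated 16 h. Cells were swollen 10 min in half-strength PBS, fixed in 0.5% acetic acid–1.5% ethanol, then spread from 25% acetic acid/75% ethanol. Slides were Giemsa-stained. Mitotic cells were those with condensed chromosomes and no nuclear membrane, with ≥200 cells counted per condition.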

HeLa [20] = test: Antiproliferative activity against human HeLa cells assessed as reduction in cell viability after 72 hrs by MTT assay; type: functional, cell-based; how it was run: as §2
Tubulin (Bos taurus) = Tubulin (Bos taurus) (UniProt Q6B856+Q862L2+Q862F3); test: Displacement of [3H]colchicine from bovine brain tubulin at 500 uM after 10 mins by liquid scintillation counting

SMILES | IC50 (PBL [1]) | IC50 [3] | IC50 [4] | IC50 (CCRF-CEM) | IC50 (LoVo) | IC50 (HT-29) | IC50 (A549) | IC50 (IGROV-1) | IC50 (PBL [5]) | IC50 (Tubulin [6]) | IC50 (Tubulin [7]) | Activity (HeLa [9]) | inhibition (Tubulin (Bos taurus)) | further results
COc1ccc(-c2c3c(c(OC)c4c2OCO4)[C@H]([C@H]2OC(=O)c4c2ccc(OC)c4OC)N(C)CC3)cc1 | > 200 µM | 15.1 µM | 12.6 µM | 25.8 µM | 28.8 µM | 47.8 µM | > 100 µM | 55.6 µM | > 200 µM | – | – | – | – | IC50 (Jurkat [2]): 11.3 µM
COc1cccc(-c2c3c(c(OC)c4c2OCO4)[C@H]([C@H]2OC(=O)c4c2ccc(OC)c4OC)N(C)CC3)c1 | > 200 µM | 13 µM | 7.1 µM | 22.3 µM | 29.4 µM | 36.1 µM | > 100 µM | 57.2 µM | > 200 µM | > 400 µM | 170 µM | Active | 38% | Activity (HeLa [8]): 70%; Activity (HeLa [10]): Active; Activity (HeLa [11]): Active; Activity (HeLa [12]): Dose-dependent effect; Activity (Jurkat [13]): Dose-dependent effect; Activity (HeLa [14]): Active; Activity (HeLa [15]): >80%; Activity (Jurkat [16]): Active; IC50 (CA46 [17]): 20 µM; Activity (CA46 [18]): >80%; Activity (CA46 [19]): 28%; IC50 (HeLa [20]): 8.9 µM
COc1ccc2c(c1OC)C(=O)O[C@@H]2[C@H]1c2c(cc3c(c2OC)OCO3)CCN1C [NOSCAPINE] | – | – | – | – | – | – | – | – | – | > 400 µM | 170 µM | – | 44% | –
COC(=O)Nc1nc2cc(C(=O)c3cccs3)ccc2[nH]1 | – | – | – | – | – | – | – | – | – | – | – | Active | – | –
